High-throughput results (PubChem BioAssay)
VIM-2 inhibitor – inhibitors of Pseudomonas aeruginosa VIM-2 metallo-beta-lactamase | purified VIM-2, nitrocefin hydrolysis, epi-absorbance fluorescence | inhibition, % at 5.6 µM | hit rate 0.89% among 290,000 | AID 1527;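 active = inhibition above the mean of all tested compounds plus 3 SD, cutoff set per screening run, cut at about 7.5% in these data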;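 also: red hydrolysis product quenches plate fluorescence so inhibitors raise well fluorescence; 0% = enzyme with DMSO and 100% = DMSO without enzyme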
IMP-1 inhibitor – blocks Pseudomonas aeruginosa IMP-1 metallo-beta-lactamase; AID 1556; inhibition, % at 5.6 µM; purified IMP-1, nitrocefin hydrolysis, epi-absorbance fluorescence; hit rate 0.45% among 290,000;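 active = inhibition above the mean plus 3 SD of all compounds in the same screening run, cut at about 4.5% in these data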;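 also: 0% = IMP-1 with DMSO and 100% = DMSO wells lacking enzyme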
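system = purified recombinant IMP-1 beta-lactamase | amount = 0.2 nM IMP-1, as dispensed | medium = HEPES buffer pH 7.1 with ZnSO4 and Brij 35 | times = 25 °C, 15 min preincubation, 25 min reaction | detection = plate fluorescence quenching by hydrolysis product, ex 480/em 530 nm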
NALP1 yeast inh – NALP1 inhibition; inhibition, % at 10 µM; S. cerevisiae NALP1/ASC/caspase-1 growth, X-gal OD620, 72 h; hit rate 0.61% among 280,000; in the data active = inhibition mostly above about 24%, no sharp cut-off; inactive = mostly below about 32%
SUMO Mot1 rescue – inhibitors of SUMOylation pathway: yeast Mot1-301 growth rescue; hit rate 1% among 320,000; AID 2716; growth rescue, % at 18.8 µM; S. cerevisiae Mot1-301 growth rescue, ATP luminescence, 38.5C; percent above DMSO median, 100 means doubled;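 active = every valid replicate shows activation above 250% relative to neutral control wells; inactive = the rest, any valid replicate at or below 250%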;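 also: OY570 slx delta 5 strain wells were the positive control but not used for scaling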
DNA FID counter – counter-screen for HCV NS3 helicase inhibitors: DNA intercalator displacement; AID 1845; inhibition, % at 7.9 µM; DNA fluorescent intercalator displacement, fluorescence; hit rate 0.17% among 290,000; in the data active = inhibition above about 37%;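 also: 0% = vehicle and 100% = reference compound; higher means more ethidium bromide displaced from hairpin DNA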
SUMO HTRF inh – blocks human SUMOylation mediated by UBC9; hit rate 0.36% among 290,000; inhibition, % at 35 µM; P63279; HTRF SUMOylation assay, SAE1/SAE2 + UBC9, in vitro; in the data active = inhibition above about 50%, passing the limit was not always enough
Target sequence (P63279 whole entry, looked up): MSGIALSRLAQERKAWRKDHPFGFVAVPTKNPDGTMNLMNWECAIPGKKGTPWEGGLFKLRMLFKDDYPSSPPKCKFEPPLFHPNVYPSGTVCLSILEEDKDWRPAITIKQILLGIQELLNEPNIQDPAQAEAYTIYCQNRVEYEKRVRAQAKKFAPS
* hit, by the source's call; . = no result given. Compounds with a hit are over-represented: about 2.9% of the library has one in this group of screens.

SMILES	VIM-2 inhibitor	IMP-1 inhibitor	NALP1 yeast inh	SUMO Mot1 rescue	DNA FID counter	SUMO HTRF inh
Cc1cc(Cl)ccc1NC(=S)NCCc1ccc(S(N)(=O)=O)cc1	.	.	.	3	.	.
O=C(O)c1cnn(-c2ccccc2)c1C(F)(F)F	1	0	19	7	2	0
C/C(N)=C(/C#N)C(=O)CSc1nnc(Nc2c(C)cccc2C)s1	-2	-2	3	337*	-18	-8
CCc1ccc(NC(=O)C2CCCCC2C(=O)O)cc1 (stereo not drawn)	-2	-3	34	4	-2	20
CC(=O)OCC(=O)C1CCC2C3CC=C4CC(O)CCC4(C)C3CCC12C (stereo not drawn)	.	.	.	462*	.	.
COc1cc(-c2nnc(COC(=O)c3nn(CC(C)C)c(=O)c4ccccc34)o2)cc(OC)c1OC	.	.	.	-9	.	.
Cc1ccccc1-c1nn(-c2ccc(F)cc2F)cc1CNCCCN(C)C	1	0	22	-15	42*	16
CCn1c2ccccc2c2cc(CNCCCN3CCOCC3)ccc21	-2	-3	-12	-5	47*	0
O/N=C(\CN1CCCCC1)c1ccccc1	-2	-2	10	-14	-4	9
Cc1cc(=O)oc2c3c(cc(OCC(=O)NCCN4CCOCC4)c12)OC(C)(C)CC3	-1	-1	11	5	-9	40
COc1ccc(C(=O)Nc2ccc(S(=O)(=O)N3CCN(C)CC3)cc2)cc1	.	.	.	195	.	.
CCC(=O)Nc1ccc2oc(-c3cccnc3)nc2c1	-1	-2	.	-16	-6	47
O=S(=O)(Cc1cc(N2CCOCC2)nc(-c2ccccn2)n1)c1ccccc1	2	-7	22*	0	-14	4
O=C(CCSc1ccccc1)N1CCOCC1	-2	-2	-2	-6	-1	0
Cc1cc(OCC(=O)Nc2ccc(S(=O)(=O)N3CCN(C)CC3)cc2)ccc1Br	1	-1	18	-12	20	5
COc1ccc(N2CC(NS(=O)(=O)c3cccs3)CC2=O)cc1 (stereo not drawn)	.	.	.	23	.	.
COc1ccc(NC(=S)NCCc2c[nH]c3ccc(OC)cc23)c(OC)c1	-4	-4	29*	157	-6	-20
COc1ccc(C2=NN(c3ccccc3)C(=O)/C2=C\c2ccc(O)c(OC)c2)cc1	-1	-2	6	3	-8	74*
CN(C)c1ccc(/C=C(\NC(=O)c2ccccc2)C(=O)NCCCn2ccnc2)cc1	-2	5.4*	8	-3	-4	-5
Cc1ccc(S(=O)(=O)n2c([N+](=O)[O-])cnc2C)c(C)c1C	-4	0	13	-21	-7	-9
CCN1CCN(CC(O)COc2ccc(C)c(C)c2)CC1 (stereo not drawn)	-4	-4	10	-4	5	18
O=C(c1cccs1)N1CCN=C1SCc1ccc(F)cc1	-1	-2	.	-7	-3	8
CN(C)S(=O)(=O)c1ccc(C(=O)Oc2cc(=O)[nH]c3ccccc23)cc1	4	3	19	465*	-4	25
Nc1ccc(OCc2ccco2)cc1	-2	-2	-1	19	-2	13
COc1ccc(C(=O)NCC(=O)OCC(=O)c2ccc3c(c2)OCCO3)cc1	-2	-3	36*	18	-3	-12
SMILES	VIM-2 inhibitor	IMP-1 inhibitor	NALP1 yeast inh	SUMO Mot1 rescue	DNA FID counter	SUMO HTRF inh
CN(C)c1ccc(C(c2ccc(N(C)C)cc2)c2ccc([N+](=O)[O-])cc2)cc1	-2	-1	12	17	5	6
O=C(N/N=C/c1coc2ccccc2c1=O)c1cc(O)cc(O)c1	0	-1	-2	.	1	12
COc1cc(C(=O)N/N=C/c2cc([N+](=O)[O-])cs2)cc(OC)c1OC	-3	-3	22	.	-14	68*
Cc1ccc(NC(=O)Nc2ccc3c(c2)CCC3)cc1	-2	-1	38*	-8	-4	7
Cc1cc(C)n(-c2ccc(C(=O)NCc3ccc(F)cc3)cc2)n1	-4	-1	29*	0	-19	1
CC(C)OCCCNC(=O)c1cc2c(=O)n(C)c3ccccc3c2n1C	10*	0	48	75	-26	-1
CCN(CC(=O)N1CCCC1)S(=O)(=O)c1ccc(OC)cc1	-1	0	17	161	-2	6
COCCn1c(C)cc(C(=O)CSc2nncn2-c2ccccc2)c1C	2	5.0*	1	-17	-9	15
Cc1ccc(Nc2nnc(SCc3cc(=O)n4ccsc4n3)s2)c(C)c1	-1	3	-9	-23	-15	27
CCOc1ccc(S(=O)(=O)N2CCC(C(=O)NCCc3ccc(S(N)(=O)=O)cc3)CC2)cc1	0	-3	15	271*	-30	14
CCOC(=O)c1cc(NC(=O)N(CC)CC)c(C)nc1C	-6	-3	37*	-20	0	7
O=C(COC(=O)c1cccc(OC(F)F)c1)NCC1CCCO1 (stereo not drawn)	.	.	.	-1	.	.
COc1ccc(-n2c(-c3cccc(C)c3[N+](=O)[O-])n[nH]c2=S)cc1	38*	-2	5	10	-6	-2
O=Cc1cc(N=Nc2ccccc2Cl)ccc1O	-4	9.7*	-8	21	30	9
COc1cccc(C2NC(=O)N(CCCC(=O)O)C(C)=C2C(=O)OCc2ccccc2)c1 (stereo not drawn)	.	.	.	-6	.	.
CC(c1ccco1)N(C(=O)c1ccccc1NS(=O)(=O)c1cc([N+](=O)[O-])ccc1Cl)c1ccccn1 (stereo not drawn)	-2	-3	25	402*	-36	-12
O=C(O)c1ccc(-n2cccc2/C=C2/SC(=O)N(CC(=O)N3CCCC3)C2=O)cc1	-1	-2	1	-11	-24	41
O=C(Cn1ncc2c1-c1ccccc1OC2)Nc1cccc(Cl)c1	-6	-5	38*	7	-6	-3
Cc1cccc(C(=O)N/N=C/c2coc3ccccc3c2=O)c1	-4	5.8*	8	6	-4	14
C=C1c2cccc(O)c2C(O)=C2C(=O)[C@]3(O)C(O)=C(C(N)=O)C(=O)[C@@H](N(C)C)[C@@H]3[C@@H](O)[C@H]12	8.6*	3	3	-25	2	93*
O=C(O)c1ccc(NC(=O)c2cccc(NC(=O)c3cccs3)c2)cc1	-4	-3	36*	11	-12	5
Cc1ccc(S(C)(=O)=O)cc1C(=O)NC(C)C1CC2CCC1C2 (stereo not drawn)	-1	-1	7	-3	-6	-12
O=Cc1cccn1-c1ccc(O)cc1	-3	-2	-4	4	-2	8
CCN1CCN(C(=O)CCCn2c(C)c3cnn(-c4ccccc4)c(=O)c3c2C)CC1	-3	-2	12	332*	3	0
Cc1ccc(Nc2nc3c([nH]2)c(=O)n(C)c(=O)n3C)cc1	0	-3	28	6	0	13
